We go through 17 compounds from ChEMBL document CHEMBL1123232, “Acyl, N-protected alpha-aminoacyl, and peptidyl derivatives as prodrug forms of the alcohol deterrent agent cyanamide” (J Med Chem, 1986).

What all share (assay type): functional, organism-based
The subject of test [1] is Rattus norvegicus. Description: (§1) Tested for effect on ethanol derived blood Ach levels in rats at 1.0 mmol/kg. In short, it runs like this:
(§2)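 Fasted male Sprague-Dawley rats (185-225 g) received a single 1.0 mmol/kg ip dose at zero time, in saline or in 2% aqueous CMC if water-insoluble. Ethanol (2.0 g/kg, ip) was given at 2 or 15 h. Blood from open-chest cardiac puncture 1 h later went into 5 mM sodium azide. Headspace GC in duplicate against an AcH standard curve. Four rats per protocol; mean ± SE.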

Test [2] concerns Rattus norvegicus. The test is described as §1. In short, it runs like this: as §2
This is another data set of the same source.

Test [3] concerns Rattus norvegicus. The experiment in a line: Compound was tested for effect on ethanol derived blood Ach levels in rats at administration (pro drug administration of 1.0 mmol/kg) ip. Put shortly: as §2
For test [4], the system named is Rattus norvegicus. The experiment in a line: Compound was tested for effect on ethanol derived blood Ach levels in rats at the administrations (pro drug administration of 1.0 mmol/kg) oral(po). In short, it runs like this: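 A single 1.0 mmol/kg dose was given by stomach tube at zero time to fasted male Sprague-Dawley rats (185-225 g). Ethanol (2.0 g/kg, ip) was given 1 h before sacrifice: blood sampled at 4 h, or over 48 h with ethanol at 1, 4, 11, 23, 35 and 47 h, two rats per time. Cardiac blood went into sodium azide; AcH was measured by headspace GC in duplicate.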

Regarding `CCCC(=O)NC#N`, the figures for the Concentration in test [1] and in test [2] were 250 µM and 1750 µM, respectively.
The matching figures for `N#CNC(=O)C12CC3CC(CC(C3)C1)C2`: 75 µM and 1250 µM.
Consider `N#CNC(=O)[C@H](Cc1ccccc1)NC(=O)[C@@H]1CCC(=O)N1`, for which the Concentration is 150 µM in test [1] and 1150 µM in test [2].
The matching figures for `N#CNC(=O)CNC(=O)c1ccccc1`: 200 µM and 400 µM.
`CC(C)(C)C(=O)NC#N`: the Concentration is 200 µM in test [1] and 1200 µM in test [2].
The matching figures for `N#CNC(=O)OCc1ccccc1`: 50 µM and 1200 µM.
In the case of `CC(C)C[C@H](NC(=O)c1ccccc1)C(=O)NC#N`, the Concentration in test [1] turned out to be 300 µM; in test [2], 1000 µM.
For the compound `N#CNC(=O)CNC(=O)OCc1ccccc1`, the Concentration came out at 35 µM in test [1], 850 µM in test [3], 900 µM in test [2] and 125 µM in test [4].
For `CC(C)C[C@H](NC(=O)CNC(=O)OCc1ccccc1)C(=O)NC#N`, the Concentration in test [1] stood at 35 µM; in test [2], 1050 µM.
Take `CCCCCCCCCCCCCCCCCC(=O)NC#N`: the Concentration in test [1] stood at 600 µM; in test [2] it was 1300 µM.
As for `CCCCCCCCCCCCCCCC(=O)NC#N`, the Concentration in test [1] came to 1100 µM; in test [3] it was 1150 µM; in test [2], 1600 µM; in test [4], 1300 µM.
In the case of `CC(=O)NC#N`, the Concentration in test [1] is 50 µM; in test [3] it was 400 µM; in test [2], 250 µM; in test [4], 350 µM.
Consider `N#CN`, for which the Concentration in test [1] is 225 µM; in test [2], 1050 µM.
Take `N#CNC(=O)Cc1ccccc1`: the Concentration in test [1] was 1300 µM; in test [2], 1250 µM.
In the same order, the values of `CC(C)C[C@H](NC(=O)[C@@H]1CCC(=O)N1)C(=O)NC#N` are 25 µM and 200 µM.
Take `N#CNC(=O)c1ccccc1`: the Concentration in test [1] was determined as 100 µM; in test [2], 300 µM.
In the same order, the values of `N#CNC(=O)C1CCC(=O)N1C(=O)OCc1ccccc1` (stereo not given) are 35 µM and 175 µM.
